ChEMBL document CHEMBL1150360, “Design, synthesis, and QSAR studies of novel lysine derives as amino-peptidase N/CD13 inhibitors” (Bioorg Med Chem, 2008)

What was measured:
[1] = molecular target: 72 kDa type IV collagenase (Homo sapiens, UniProt P08253); test: Inhibition of MMP2
Summary of the method: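 Gelatinase A enzyme, synthetic substrate and inhibitor dissolved together in 50 mmol/L sodium borate, pH 8.5, and incubated 30 min at 37 °C. 0.03% TNBS then added and incubated a further 20 min. Absorbance read at 450 nm.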

[2] = Inhibition of aminopeptidase N
Summary of the method: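 Porcine kidney microsomal aminopeptidase, 4 µg/mL final, preincubated 30 min at room temperature with inhibitor. Inhibitor solutions made in assay buffer and adjusted to pH 7.5. Substrate L-Leu-p-nitroanilide in 50 mM PBS, pH 7.2, at 37 °C; hydrolysis followed as absorbance change at 405 nm. IC50 determined.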

Chain of 72 kDa type IV collagenase (P08253 whole entry): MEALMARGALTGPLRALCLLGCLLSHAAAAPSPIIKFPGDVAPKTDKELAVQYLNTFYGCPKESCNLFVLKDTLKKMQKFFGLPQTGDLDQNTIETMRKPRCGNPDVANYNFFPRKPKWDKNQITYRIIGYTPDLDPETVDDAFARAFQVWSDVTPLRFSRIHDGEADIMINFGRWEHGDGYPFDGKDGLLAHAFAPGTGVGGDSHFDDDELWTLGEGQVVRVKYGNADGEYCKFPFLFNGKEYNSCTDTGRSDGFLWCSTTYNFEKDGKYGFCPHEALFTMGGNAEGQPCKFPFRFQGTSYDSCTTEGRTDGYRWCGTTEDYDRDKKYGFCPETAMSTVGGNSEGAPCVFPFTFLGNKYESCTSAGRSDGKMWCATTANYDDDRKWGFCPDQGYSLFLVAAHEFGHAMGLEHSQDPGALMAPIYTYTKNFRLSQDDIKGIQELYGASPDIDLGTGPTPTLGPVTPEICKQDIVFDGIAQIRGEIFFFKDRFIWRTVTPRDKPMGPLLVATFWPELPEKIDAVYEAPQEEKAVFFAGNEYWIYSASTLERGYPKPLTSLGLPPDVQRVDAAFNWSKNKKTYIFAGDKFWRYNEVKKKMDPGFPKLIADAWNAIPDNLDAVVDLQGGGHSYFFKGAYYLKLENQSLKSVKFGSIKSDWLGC

Compound	IC50 [1]	IC50 [2]	pIC50 [2]
O=C(NCCCC[C@H](NC(=O)c1cnccn1)C(=O)O)OCc1ccccc1	2.93 µM	197 µM	3.7
O=C(NCCCC[C@H](NC(=O)c1ccncc1)C(=O)O)OCc1ccccc1	8.76 µM	292 µM	3.54
O=C(NCCCC[C@H](NC(=O)c1ccco1)C(=O)O)OCc1ccccc1	8.49 µM	1120 µM	2.95
O=C(NCCCC[C@H](NC(=O)c1ccc(Cl)cc1Cl)C(=O)NO)OCc1ccccc1	170 µM	13.2 µM	4.88
O=C(NCCCC[C@H](NC(=O)c1ccc(Cl)cc1Cl)C(=O)O)OCc1ccccc1	17.8 µM	127 µM	3.9
O=C(NCCCC[C@H](NC(=O)c1cccs1)C(=O)NO)OCc1ccccc1	12.6 µM	159 µM	3.8
O=C(NCCCC[C@H](NC(=O)c1ccco1)C(=O)NO)OCc1ccccc1	8.08 µM	159 µM	3.8
O=C(NCCCC[C@H](NC(=O)c1ccc([N+](=O)[O-])cc1)C(=O)O)OCc1ccccc1	19.2 µM	202 µM	3.69
O=C(NCCCC[C@H](NC(=O)c1cccnc1)C(=O)NO)OCc1ccccc1	8 µM	94.3 µM	4.03
O=C(NCCCC[C@H](NC(=O)c1ccc(Br)cc1)C(=O)NO)OCc1ccccc1	9.94 µM	112 µM	3.95
O=C(NCCCC[C@H](NC(=O)c1cnccn1)C(=O)NO)OCc1ccccc1	14.3 µM	97 µM	4.01
O=C(NCCCC[C@H](NC(=O)c1ccncc1)C(=O)NO)OCc1ccccc1	25.5 µM	91.2 µM	4.04
O=C(/C=C/c1ccccc1)N[C@@H](CCCCNC(=O)OCc1ccccc1)C(=O)O	50.5 µM	215 µM	3.67
O=C(NCCCC[C@H](NC(=O)c1ccc([N+](=O)[O-])cc1)C(=O)NO)OCc1ccccc1	32 µM	108 µM	3.97
O=C(/C=C/c1ccccc1)N[C@@H](CCCCNC(=O)OCc1ccccc1)C(=O)NO	3.54 µM	570 µM	3.24
O=C(NCCCC[C@H](NC(=O)c1cccs1)C(=O)O)OCc1ccccc1	12.7 µM	1250 µM	2.9
O=C(NCCCC[C@H](NC(=O)c1ccc(Br)cc1)C(=O)O)OCc1ccccc1	13.1 µM	188 µM	3.73
O=C(NCCCC[C@H](NC(=O)c1cccc([N+](=O)[O-])c1)C(=O)NO)OCc1ccccc1	11.7 µM	95.8 µM	4.02
CC(C)C[C@H](NC(=O)[C@@H](O)[C@H](N)Cc1ccccc1)C(=O)O [UBENIMEX]	22 µM	15.5 µM	
O=C(NCCCC[C@H](NC(=O)c1cccc([N+](=O)[O-])c1)C(=O)O)OCc1ccccc1	7.48 µM	111 µM	3.96
O=C(NCCCC[C@H](NC(=O)c1cccnc1)C(=O)O)OCc1ccccc1	3.14 µM	167 µM	3.78
